Calls of active or inactive are those of the source. The calls are words filed in the database; no cut-off is given here.

Activity and ED50 data for eight molecules are collected here from ChEMBL document CHEMBL3244169, “(1-(3-(Phenothiazin-10-yl)propyl)-4-piperidinyl)phenylmethanones, a novel class of long-acting neuroleptic agents” (J Med Chem, 1978).

For data set [1], the system named is Mus musculus. Put plainly: Neuroleptic activity in mouse assessed as suppression of conditioned avoidance behavior by measuring mean correct responses level at 10 mg/kg, ip administered 8 hrs prior to electric shock challenge. Conditions: route intraperitoneal. Type of data set: functional. Summed up:
(§1)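 After 20 s a solenoid pushed each mouse back onto the grid, leaving 5 s to return and avoid the next shock. Trained mice reaching 90–100% correct avoidance (3–5 per group) received 10 mg/kg ip. Twenty trials were run before dosing and at intervals after. Percent correct avoidance per animal was averaged per group.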

In data set [2] the test system is Mus musculus. Put plainly: Neuroleptic activity in mouse assessed as suppression of conditioned avoidance behavior by measuring mean correct responses level at 10 mg/kg, ip administered 1 day prior to electric shock challenge. Type of data set: functional. To be noted: route intraperitoneal. The essentials:
as §1

Data set [3] concerns Mus musculus. Nature of the data set: Neuroleptic activity in mouse assessed as suppression of conditioned avoidance behavior by measuring mean correct responses level at 10 mg/kg, ip administered 2 days prior to electric shock challenge. Type of data set: functional. To be noted: route intraperitoneal. The essentials: as §1
The test system of data set [4] is Mus musculus. Put plainly: Neuroleptic activity in mouse assessed as suppression of conditioned avoidance behavior by measuring mean correct responses level at 10 mg/kg, ip administered 4 hrs prior to electric shock challenge. Conditions: route intraperitoneal. Type of data set: functional. Summed up:
as §1

In data set [5] the test system is Mus musculus. Put plainly: Neuroleptic activity in ip dosed ICR-DUB mouse assessed as survival administered 1 hr prior to d-amphetamine challenge measured after 24 hrs. Type of data set: functional.
Data set [6] deals with Mus musculus. Put plainly: Neuroleptic activity in ip dosed ICR-DUB mouse assessed as survival administered 16 hrs prior to d-amphetamine challenge measured after 24 hrs. Type of data set: functional.
The test system of data set [7] is Mus musculus. Nature of the data set: Neuroleptic activity in ip dosed ICR-DUB mouse assessed as survival administered 2 days prior to d-amphetamine challenge measured after 24 hrs. Format: functional.
Data set [8] relates to Mus musculus. Put plainly: Neuroleptic activity in ip dosed ICR-DUB mouse assessed as survival administered 3 days prior to d-amphetamine challenge measured after 24 hrs. Format: functional.
For data set [9], the system named is Mus musculus. Nature of the data set: Neuroleptic activity in mouse assessed as suppression of conditioned avoidance behavior by measuring mean correct responses level at 10 mg/kg, ip administered immediately prior to electric shock challenge. Format: functional. Conditions: route intraperitoneal. Summed up: as §1
The test system of data set [10] is Mus musculus. Put plainly: Neuroleptic activity in mouse assessed as suppression of conditioned avoidance behavior by measuring mean correct responses level at 10 mg/kg, ip administered 1 hr prior to electric shock challenge. Format: functional. Conditions: route intraperitoneal. The essentials:
as §1

Data set [11] relates to Mus musculus. Nature of the data set: Neuroleptic activity in mouse assessed as suppression of conditioned avoidance behavior by measuring mean correct responses level at 10 mg/kg, ip administered 2 hrs prior to electric shock challenge. Type of data set: functional. To be noted: route intraperitoneal. Summed up: as §1
Data set [12] relates to Mus musculus. Put plainly: Neuroleptic activity in mouse assessed as suppression of conditioned avoidance behavior by measuring mean correct responses level at 20 mg/kg, ip administered 7 days prior to electric shock challenge. Format: functional, organism-based. Also noted: dose 20 mg/kg.
Data set [13] relates to Mus musculus. Nature of the data set: Neuroleptic activity in ip dosed ICR-DUB mouse assessed as survival administered 4 hrs prior to d-amphetamine challenge measured after 24 hrs. Type of data set: functional.
Data set [14] relates to Mus musculus. Put plainly: Neuroleptic activity in ip dosed ICR-DUB mouse assessed as survival administered 4 days prior to d-amphetamine challenge measured after 24 hrs. Format: functional.
For data set [15], the system named is Mus musculus. Put plainly: Neuroleptic activity in ip dosed ICR-DUB mouse assessed as survival administered 5 days prior to d-amphetamine challenge measured after 24 hrs. Format: functional.
Data set [16] concerns Mus musculus. Put plainly: Neuroleptic activity in ip dosed ICR-DUB mouse assessed as survival administered 7 days prior to d-amphetamine challenge measured after 24 hrs. Format: functional.
For data set [17], the system named is Mus musculus. Nature of the data set: Neuroleptic activity in mouse assessed as suppression of conditioned avoidance behavior by measuring mean correct responses level at 10 mg/kg, ip administered 3 days prior to electric shock challenge. Format: functional. To be noted: route intraperitoneal. The essentials:
as §1

Data set [18] deals with Mus musculus. Nature of the data set: Neuroleptic activity in mouse assessed as suppression of conditioned avoidance behavior by measuring mean correct responses level at 10 mg/kg, ip administered 4 days prior to electric shock challenge. Format: functional. Conditions: route intraperitoneal. The essentials: as §1
The subject of data set [19] is Mus musculus. Put plainly: Toxicity in ICR-DUB mouse assessed as grooming at 50 mg/kg, ip measured during first 24 hrs. Format: organism-based. Also noted: dose 50 mg/kg, route intraperitoneal. Conditions: in vivo.
The test system of data set [20] is Mus musculus. Put plainly: Neuroleptic activity in ip dosed ICR-DUB mouse assessed as survival administered 6 days prior to d-amphetamine challenge measured after 24 hrs. Format: functional.
Data set [21] has as its system Mus musculus. Put plainly: Toxicity in ICR-DUB mouse assessed as CNS depression at 50 mg/kg, ip measured for 24 hrs. To be noted: in vivo. Type of data set: organism-based. The arrangement: dose 50 mg/kg, route intraperitoneal.
Data set [22] concerns Mus musculus. Nature of the data set: Toxicity in ICR-DUB mouse assessed as mild sedation at 50 mg/kg, ip measured for 6 days. Format: organism-based. Also noted: dose 50 mg/kg, route intraperitoneal. Conditions: in vivo, 144 h.
For data set [23], the system named is Mus musculus. Put plainly: Toxicity in ICR-DUB mouse assessed as body weight loss at 50 mg/kg, ip. Type of data set: organism-based. The arrangement: dose 50 mg/kg, route intraperitoneal. Conditions: in vivo.
The test system of data set [24] is Mus musculus. Put plainly: Toxicity in ICR-DUB mouse assessed as grooming at 50 mg/kg, ip. Format: organism-based. The arrangement: dose 50 mg/kg, route intraperitoneal. Conditions: in vivo.
For data set [25], the system named is Mus musculus. Put plainly: Toxicity in ICR-DUB mouse assessed as depression at 60 mg/kg, ip measured for 5 days. Format: organism-based. Also noted: dose 60 mg/kg, route intraperitoneal. Conditions: in vivo, 120 h.
Data set [26] deals with Mus musculus. Put plainly: Toxicity in ICR-DUB mouse assessed as reduction in food intake at 60 mg/kg, ip. Also noted: dose 60 mg/kg, route intraperitoneal. Format: organism-based. To be noted: in vivo.
The subject of data set [27] is Mus musculus. Put plainly: Toxicity in ICR-DUB mouse assessed as grooming of coat at 60 mg/kg, ip. Format: organism-based. The arrangement: dose 60 mg/kg, route intraperitoneal. To be noted: in vivo.

As for `CN(C)CCCN1c2ccccc2Sc2ccc(Cl)cc21` [CHLORPROMAZINE], the Activity in the data set with Mus musculus [1] came to 72%; in the data set with Mus musculus [2] it was 88%; in the data set with Mus musculus [3], 95%; in the data set on Mus musculus [4], 37%; with Mus musculus [9] it was 96%; with Mus musculus [10] it was 42%. In addition, the Activity with Mus musculus [11] is on record as 28%. Moreover, the 50% effective dose (ED50) (in general, the midpoint of the dose-response relation) was 0.28 mg/kg in the data set on Mus musculus [5], 3.65 mg/kg with Mus musculus [6] and above 32 mg/kg in the data set with Mus musculus [7]. Besides, in the data set with Mus musculus [8], the ED50 entry is “Active”.

For the molecule `OC1(c2ccc(Cl)c(C(F)(F)F)c2)CCN(CCCC(c2ccc(F)cc2)c2ccc(F)cc2)CC1` [PENFLURIDOL], in the data set on Mus musculus [12], the outcome was Active. Besides, the ED50 with Mus musculus [5] was 1.28 mg/kg; in the data set with Mus musculus [13], 1.82 mg/kg; in the data set on Mus musculus [6], 1.52 mg/kg; with Mus musculus [7] it was 3 mg/kg; in the data set with Mus musculus [8], 17 mg/kg; in the data set with Mus musculus [14] it was 47.5 mg/kg. For the same molecule, in the data set on Mus musculus [15], the ED50 entry was “Active”.

Take `O.O=C(O)/C=C/C(=O)O.O=C(c1ccc(F)cc1)C1CCN(CCCN2c3ccccc3Sc3ccccc32)CC1`: the Activity with Mus musculus [1] worked out at 93%; with Mus musculus [2], 87%; with Mus musculus [3], 98%; with Mus musculus [4] it was 75%; in the data set with Mus musculus [9], 97%; with Mus musculus [10], 63%. In addition, the Activity in the data set on Mus musculus [11] is on record as 70%. For the same molecule, the ED50 in the data set with Mus musculus [5] is 0.94 mg/kg; in the data set with Mus musculus [13], 0.35 mg/kg; in the data set on Mus musculus [6] it was 1.27 mg/kg; in the data set on Mus musculus [7], 12.1 mg/kg; with Mus musculus [8], above 50 mg/kg. Also, the ED50 entry with Mus musculus [16] was “inactive”.

As to `O=C(O)/C=C/C(=O)O.O=C(c1ccc(F)cc1)C1CCN(CCCN2c3ccccc3Sc3ccc(C(F)(F)F)cc32)CC1` [DUOPERONE FUMARATE], the Activity with Mus musculus [1] is given as 45%; with Mus musculus [2] it was 58%; in the data set on Mus musculus [3] it was 58%; in the data set on Mus musculus [17], 58%; with Mus musculus [18], 95%; in the data set with Mus musculus [19], “Toxic”. Also, the Activity was 80% with Mus musculus [4]; “Toxic” with Mus musculus [21]; “Toxic” in the data set with Mus musculus [22]; “Non-toxic” in the data set on Mus musculus [23]; “Non-toxic” in the data set on Mus musculus [24]; 92% in the data set on Mus musculus [9]. Moreover, the values for the Activity in the data set with Mus musculus [10] and with Mus musculus [11] were 98% and 88%, respectively. Also, the ED50 turned out to be 4.7 mg/kg with Mus musculus [7]; 15.2 mg/kg with Mus musculus [8]; 27 mg/kg in the data set on Mus musculus [14]; 28.4 mg/kg in the data set on Mus musculus [15]; 26.5 mg/kg in the data set on Mus musculus [20]; 45.5 mg/kg in the data set with Mus musculus [16].

Take `CC(=O)c1ccc2c(c1)N(CCCN1CCC(C(=O)c3ccc(F)cc3)CC1)c1ccccc1S2.O.O=C(O)/C=C/C(=O)O`: the Activity came out at 55% in the data set with Mus musculus [1]; 55% in the data set on Mus musculus [2]; 95% in the data set with Mus musculus [3]; 100% in the data set with Mus musculus [17]; 43% with Mus musculus [4]; 95% with Mus musculus [9]. The values for the Activity with Mus musculus [10] and with Mus musculus [11] were 73% and 61%, respectively. In addition, the median effective dose (ED50) was 22.5 mg/kg in the data set with Mus musculus [7], 17.5 mg/kg with Mus musculus [8], above 64 mg/kg with Mus musculus [14] and 60 mg/kg in the data set on Mus musculus [15]. Further, the ED50 entry in the data set on Mus musculus [16] is “inactive”.

Consider `O=C(c1ccc(Cl)c(Cl)c1)C1CCN(CCCN2c3ccccc3Sc3ccc(Cl)cc32)CC1`, for which the Activity in the data set on Mus musculus [1] is reported as 95%; with Mus musculus [2], 93%; in the data set with Mus musculus [4] it was 92%; in the data set with Mus musculus [9] it was 97%; in the data set on Mus musculus [10], 97%; in the data set with Mus musculus [11] it was 97%. The median effective dose (ED50) with Mus musculus [5] is above 16 mg/kg. In addition, the ED50 entry in the data set with Mus musculus [16] was “inactive”.

As for `O=C(O)/C=C/C(=O)O.O=C(c1ccc(F)cc1)C1CCN(CCCN2c3ccccc3Sc3ccc(Cl)cc32)CC1`, the Activity in the data set with Mus musculus [1] was 40%; in the data set on Mus musculus [2] it was 57%; with Mus musculus [3] it was 95%; with Mus musculus [4], 32%; with Mus musculus [25] it was “Toxic”; with Mus musculus [26] it was “Toxic”. For the same molecule, the Activity entry with Mus musculus [27] was “Toxic”; in the data set with Mus musculus [9], 96%; in the data set on Mus musculus [10] it was 80%; in the data set on Mus musculus [11], 38%. Besides, the ED50 was 0.17 mg/kg in the data set on Mus musculus [5]; 0.53 mg/kg with Mus musculus [13]; 0.72 mg/kg with Mus musculus [6]; 4.6 mg/kg in the data set on Mus musculus [7]; 8.8 mg/kg in the data set on Mus musculus [8]; 20.9 mg/kg with Mus musculus [14]. Further, the 50% effective dose (ED50) in the data set with Mus musculus [15] is above 60 mg/kg. Further, in the data set with Mus musculus [16], the ED50 result was “inactive”.

With `O=C(CCCN1CCC(O)(c2ccc(Cl)cc2)CC1)c1ccc(F)cc1` [HALOPERIDOL], the ED50 in the data set on Mus musculus [5] came out at 0.09 mg/kg; in the data set with Mus musculus [6], 0.58 mg/kg; in the data set with Mus musculus [7] it was 16 mg/kg. In addition, in the data set with Mus musculus [8], the ED50 entry is “Active”.
